Measurements: paper PMC5120626 (Dermatology and Therapy, 2016)

Assays:
[1] = test system: keratinocyte differentiation markers (INVL, TGM1, FLG, LOR) in primary human epidermal keratinocytes; assay: Real-time quantitative PCR of keratinocyte differentiation markers; format: cell-based
Method in brief: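 Primary human epidermal keratinocytes in low-calcium EpiLife (0.06 mM CaCl2) were given 100 nM test compound for 72 h, with or without 500 nM bisindolylmaleimide I for 30 min beforehand. High-calcium medium (1.8 mM) served as the differentiation reference. KRT1, KRT10, INVL, TGM1, FLG and LOR measured by qPCR, normalised to PPIA, RPLP0, GAPDH and TBP and expressed relative to vehicle. Two donors.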

[2] = cited from earlier work
Neutrophil granulocytes = assay: Neutrophil granulocyte respiratory burst; format: cell-based; conditions: relative to ingenol disoxate
Method in brief: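 Human neutrophils isolated from buffy coats by sedimentation, Lymphoprep density centrifugation and erythrocyte lysis. Plated at 2.5 × 10^5 cells/well in HBSS with Ca2+/Mg2+, 0.1% BSA and 5 mM glucose. Titrated test compound premixed with 10 µM hydroethidine for 40 min at ambient temperature; fluorescence ex 485/em 579 nm.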

[3] = Stability in phosphate buffer; format: physicochemical; conditions: phosphate buffer pH 7.4, 37 °C
[4] = test system: IL-8 release from primary epidermal keratinocytes; assay: Keratinocyte IL-8 release; format: cell-based, human; conditions: relative to ingenol disoxate
Method in brief: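 Primary adult human epidermal keratinocytes seeded at 1 × 10^4 cells/well in serum-free EpiLife with HKGS, overnight at 37 °C. Titrated test compound applied for 6 h. Secreted IL-8 measured by MSD 4-spot plates or HTRF. The EC50 is the concentration giving 50% of the maximum reached by a reference ingenol ester, from four experiments.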

[5] = First tier chemical stability assessment in aqueous buffer; format: physicochemical; conditions: aqueous buffer pH 7.4; 16 h, room temperature
[6] = Skin penetration in a Franz chamber diffusion set-up; format: in vitro ADME, human; conditions: 21 h
Method in brief: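 Full-thickness human abdominal skin in vertical Franz cells (2 cm orifice, nine cells per treatment) at 32 °C, with stirred EpiLife plus keratinocyte supplement as receptor. 0.1% w/v hydroalcoholic gel applied for 21 h. Surface excess removed, stratum corneum tape-stripped 12 times, then epidermis and dermis heat-separated and quantified. LOQ 3 ng/biopsy; Mann–Whitney comparison.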

UV-induced skin tumors = assay: UV-induced skin cancer mouse model; format: in vivo; conditions: two consecutive days
[7] = test system: primary epidermal keratinocytes; assay: Keratinocyte proliferation; format: cell-based, human; conditions: concentrations from 100 nM to 10 µM; 72 h
Method in brief: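 Primary adult human epidermal keratinocytes (log phase) at 4 × 10^3 cells/well in serum-free EpiLife with HKGS, overnight at 37 °C. Exposed to titrated test compound for 72 h. Proliferation read as DNA content with CyQUANT Direct stain. Percent inhibition normalised to 1 µM geldanamycin.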

[8] = Local skin reaction in guinea pigs; format: in vivo, guinea pig; conditions: single topical application, 0.015% and 0.05% gel; hairless guinea pigs
Method in brief: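 Seven female IAF hairless guinea pigs (Crl:HA-Hr Hr) received 10 µL of 0.015% or 0.05% gel, or vehicle, on five 2 cm2 flank fields, one condition per field. LSR was scored daily for up to 4 days as a composite of edema, erythema, ulceration and subcutaneous bleeding. Four animals were killed at 24 h for 4 mm punch biopsies and H&E sections.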

B16 melanoma = B16 melanoma mouse model; format: in vivo; conditions: 0.1% in hydroalcoholic gel, topical, two consecutive days; at 3 months
Method in brief: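 Female C57BL/6J mice aged 8–10 weeks received 5 × 10^5 B16 cells intradermally in the flank. Once nodules were visible, tumours were measured by caliper (volume […]) and mice split into cohorts of 8–10 with equal volumes. Treatment was topical, 20 µL of 0.1% hydroalcoholic gel on two consecutive days. The endpoint was a tumour above 250 mm3 or ulceration.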

[9] = Stability in hydroalcoholic gel; format: physicochemical; conditions: for Largest single impurity (5-isomer re-arrangement product): 0.05% w/v gel, 25 °C/60%RH
Method in brief: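 Hydroalcoholic gel at pH 2.8 in citrate buffer, containing benzyl alcohol and isopropanol. For assay, 0.4 g gel was dispersed in 0.1% phosphoric acid/acetonitrile 50:50 and diluted to 10.0 mL. Reverse-phase UHPLC on an HSS C18 column with a 50–95% acetonitrile gradient and UV at 220 nm, against an external reference standard. Run in duplicate.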

Distribution coefficient = format: physicochemical; conditions: octanol/citrate buffer, pH 3
[10] = test system: primary epidermal keratinocytes; assay: Keratinocyte viability and caspase 3/7 activation; format: cell-based, human; conditions: growth-arresting concentrations (100 nM and above); 72 h

For `CN(C)CCCn1cc(C2=C(c3c[nH]c4ccccc34)C(=O)NC2=O)c2ccccc21` [bisindolylmaleimide-1, bisindolylmaleimide I], which “effect of pretreatment on marker induction by ingenol derivatives” value ([1]; 500 nM, 30 min pre-incubation before 100 nM ingenol derivatives) is on record?
The value was “abolished”.

For `CC1=C[C@]23C(=O)[C@@H](C=C(CO)[C@@H](O)[C@]2(O)[C@H]1O)[C@H]1[C@@H](C[C@H]3C)C1(C)C` [Ingenol], which biological activity [2] is on record?
Its biological activity is “lacks biological activity”.

Which “fold less potent in neutrophil activation assay” value (Neutrophil granulocytes) does the source give for `CCc1noc(CC)c1C(=O)OC1C(CO)=CC2C(=O)C3(C=C(C)C(O)C13O)C(C)CC1C2C1(C)C` (stereo not shown) [compound 8, Ingenol-5-(3,5-Diethylisoxazole-4-Carboxylate)] here?
The value was ~56 fold.

What about the “20-isomer in equilibrated mixture” value [3] of the same compound?
The value was 86–88%.

What about the “fold less potent in IL-8 release assay” value [4] of the same compound?
Its value is “approximately tenfold”.

Which compound recovered [5] does the source give for `C/C=C(/C)C(=O)O[C@H]1C(C)=C[C@]23C(=O)[C@@H](C=C(CO)[C@@H](O)[C@]12O)[C@H]1[C@@H](C[C@H]3C)C1(C)C` [Ingenol mebutate, Ingenol 3-Angelate] here?
The compound recovered was 60%.

What about the “transcription of intermediate (INVL) and late (TGM1, FLG, LOR) keratinocyte differentiation markers” value ([1]; 100 nM, 72 h, low calcium medium) of the same compound?
The value was “stimulated transcription”.

And the “epidermal relative to dermal concentration” value ([6]; 0.1% gel)?
The value was “more than 100 fold”.

And the Dermal exposure level ([6]; 0.1% in hydroalcoholic gel, topical)?
The Dermal exposure level was 364 ± 64 nM.

And the epidermal concentration level ([6]; 0.1% in hydroalcoholic gel, topical, stratum corneum removed)?
Its epidermal concentration level is 100 µM.

And the antitumor effect (UV-induced skin tumors; 0.05% gel)?
Its antitumor effect is “slightly weaker effect”.

What about the antitumor effect (UV-induced skin tumors; 0.1% gel) of the same compound?
Its antitumor effect is “comparable effect”.

And the tumor clearance (UV-induced skin tumors; topical gel, SKH1 mice, largely maintained 5 weeks post treatment)?
Its tumor clearance is “more than 50%”.

What about the growth inhibition [7] of the same compound?
The growth inhibition was “Total growth inhibition without obvious signs of toxicity”.

And the “local skin reaction (LSR)” value [8]?
Its value is “robust LSR response”.

What about the “time of peak local skin reaction” value [8] of the same compound?
The value was 24 h.

What about the “animals remaining tumor free (overall tumor free survival)” value (B16 melanoma) of the same compound?
Its value is 45%.

What about the decrease of concentration ([9]; 0.05% gel, after 6 months storage at 25 °C/60%RH) of the same compound?
Its decrease of concentration is 8.0 % of label claim.

And the “Largest single impurity (5-isomer re-arrangement product)” value ([9]; 6 months)?
The value was 5.1 area %.

And the “Largest single impurity (5-isomer re-arrangement product)” value ([9]; Start)?
Its value is 0.2 area %.

What about the logD at 24 h (Distribution coefficient) of the same compound?
The logD at 24 h was 3.5.

And the “cytotoxicity or apoptosis (viability, caspase 3/7)” value [10]?
The value was “No signs of cytotoxicity or apoptosis”.

Which “fold less potent in neutrophil activation assay” value (Neutrophil granulocytes) does the source give for `CCc1noc(CC)c1C(=O)OCC1=CC2C(=O)C3(C=C(C)C(O)C3(O)C1O)C(C)CC1C2C1(C)C` (stereo not shown) [compound 9, Ingenol-20-(3,5-Diethylisoxazole-4-Carboxylate)] here?
Its value is “at least 150 fold”.

What about the stability over time ([3]; 24 h) of the same compound?
Its stability over time is “did not change over time”.

And the “fold less potent in IL-8 release assay” value [4]?
Its value is “at least 150 fold”.
